In ChEMBL document CHEMBL4261518, “Side chain-functionalized aniline-derived ursolic acid derivatives as multidrug resistance reversers that block the nuclear factor-kappa B (NF-κB) pathway and cell proliferation” (Medchemcomm, 2017):

What was measured:
L02 = experiment: Cytotoxicity against human HL7702 cells after 48 hrs by MTT assay; format: cell-based; conditions: L02, 48 h
Procedure, shortened: (§1)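 Cells grown overnight in DMEM + 10% FBS at 37 °C under 5% CO2, then given a range of compound concentrations for 48 h. MTT added for about 4 h, medium replaced by DMSO, absorbance read at 570/630 nm. IC50 reported as mean ± SD of five independent experiments.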

MGC-803 = experiment: Cytotoxicity against human MGC803 cells after 48 hrs by MTT assay; format: functional, cell-based; conditions: MGC-803, 48 h; procedure, shortened: as §1
[1] = Cytotoxicity against human SPCA2 cells after 48 hrs by MTT assay; format: functional, cell-based; conditions: SPCA2, 48 h; procedure, shortened: as §1
NCI-H460 [2] = experiment: Cytotoxicity against human NCI-H460 cells after 48 hrs by MTT assay; format: functional, cell-based; conditions: NCI-H460, 48 h; procedure, shortened: as §1
T-24 = experiment: Cytotoxicity against human T24 cells after 48 hrs by MTT assay; format: functional, cell-based; conditions: T-24, 48 h; procedure, shortened: as §1
A549 = experiment: Cytotoxicity against human A549 cells after 48 hrs by MTT assay; format: functional, cell-based; conditions: A549, 48 h; procedure, shortened: as §1
[3] = Inhibition of TNFalpha-induced NF-kB (unknown origin) activation expressed in human NCI-H460 cells after 7 hrs by luciferase reporter gene assay; format: cell-based; conditions: NCI-H460, 7 h
Procedure, shortened: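 NCI-H460 cells transiently co-transfected with pNF-κB-Luc reporter and pSV-β-galactosidase internal control by lipofectamine. Medium changed after 6 h, then 6 h further culture. TNF-α (15 ng ml–1) plus compound given together for 7 h. Luciferase ratio to TNF-α-only cells, corrected for non-TNF background and viability. IC50 from sigmoidal variable-slope fit.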

NCI-H460 [4] = experiment: Cytotoxicity against human NCI-H460 cells harboring pNF-kB-Luc assessed as reduction in cell viability after 7 hrs by MTT assay relative to control; parameters: concentration or dose not given beside the values; conditions: nci-h460, 7 h

IC50 [3] [µM]	Compound	IC50 (L02) [µM]	IC50 (MGC-803) [µM]	IC50 [1] [µM]	IC50 (NCI-H460 [2]) [µM]	IC50 (T-24) [µM]	IC50 (A549) [µM]	Activity (NCI-H460 [4]) [%]
–	Cc1cccc(NC(=O)[C@]23CC[C@@H](C)[C@H](C)[C@H]2C2=CC[C@@H]4[C@@]5(C)CCC(=O)C(C)(C)[C@@H]5CC[C@@]4(C)[C@]2(C)CC3)c1	> 50	> 50	> 50	> 50	> 50	> 50	–
> 20	COc1cc(NC(=O)COC(=O)[C@]23CC[C@@H](C)[C@H](C)[C@H]2C2=CC[C@@H]4[C@@]5(C)CCC(=O)C(C)(C)[C@@H]5CC[C@@]4(C)[C@]2(C)CC3)cc(OC)c1OC	> 50	38.7	27.9	39.6	37.8	35.8	< 5
> 20	COc1ccc(NC(=O)[C@]23CC[C@@H](C)[C@H](C)[C@H]2C2=CC[C@@H]4[C@@]5(C)CCC(=O)C(C)(C)[C@@H]5CC[C@@]4(C)[C@]2(C)CC3)cc1	> 50	29.7	21.1	28.1	32.5	39.9	< 5
> 20	COc1ccc(NC(=O)[C@]23CC[C@@H](C)[C@H](C)[C@H]2C2=CC[C@@H]4[C@@]5(C)CCC(=O)C(C)(C)[C@@H]5CC[C@@]4(C)[C@]2(C)CC3)cc1OC	> 50	32.5	28.4	30.2	37.3	38.7	< 5
> 20	COc1cc(NC(=O)[C@]23CC[C@@H](C)[C@H](C)[C@H]2C2=CC[C@@H]4[C@@]5(C)CCC(=O)C(C)(C)[C@@H]5CC[C@@]4(C)[C@]2(C)CC3)cc(OC)c1OC	> 50	40.1	29.9	34.3	39.8	41.2	< 5
–	CC[C@@]1(O)C(=O)OCc2c1cc1n(c2=O)Cc2cc3cc(O)ccc3nc2-1 [HYDROXYCAMPTOTHECIN]	12.8	–	12.6	16.6	–	2.75	–
> 20	C[C@H]1[C@H](C)CC[C@]2(C(=O)O)CC[C@]3(C)C(=CC[C@@H]4[C@@]5(C)CC[C@H](O)C(C)(C)[C@@H]5CC[C@]43C)[C@H]12 [URSOLIC ACID]	> 50	27.6	30.2	32.2	–	–	< 5
–	COc1cccc(NC(=O)COC(=O)[C@]23CC[C@@H](C)[C@H](C)[C@H]2C2=CC[C@@H]4[C@@]5(C)CCC(=O)C(C)(C)[C@@H]5CC[C@@]4(C)[C@]2(C)CC3)c1	> 50	> 50	> 50	> 50	> 50	> 50	–
–	COc1cccc(NC(=O)[C@]23CC[C@@H](C)[C@H](C)[C@H]2C2=CC[C@@H]4[C@@]5(C)CC[C@H](OC(C)=O)C(C)(C)[C@@H]5CC[C@@]4(C)[C@]2(C)CC3)c1	> 50	> 50	> 50	> 50	> 50	> 50	–
–	CC(=O)O[C@H]1CC[C@]2(C)[C@H]3CC=C4[C@@H]5[C@@H](C)[C@H](C)CC[C@]5(C(=O)Nc5cccc(C)c5)CC[C@@]4(C)[C@]3(C)CC[C@H]2C1(C)C	> 50	> 50	> 50	> 50	> 50	> 50	–
–	Cc1cccc(NC(=O)COC(=O)[C@]23CC[C@@H](C)[C@H](C)[C@H]2C2=CC[C@@H]4[C@@]5(C)CCC(=O)C(C)(C)[C@@H]5CC[C@@]4(C)[C@]2(C)CC3)c1	> 50	> 50	> 50	> 50	> 50	> 50	–
